ChEMBL document CHEMBL1156038 (J Med Chem, 2009)
Activity calls are given as the source filed them. The calls are words filed in the database; no cut-off is given here.

Assays:
HEK293 [1] = experiment: Inhibition of [3H]adenine binding to adenine 1 receptor in HEK293 cells at 100 uM by liquid scintillation counting; format: cell-based; settings: Homo sapiens
[2] = Displacement of [3H]adenine from adenine 1 receptor in HEK293 cells by liquid scintillation counting; format: cell-based, Homo sapiens
HEK293 [3] = experiment: Selectivity ratio of Ki for adenine 1 receptor in HEK293 cells to Ki for adenine 1 receptor in rat brain cortical membrane; format: cell-based
Rattus norvegicus [4] = species on record: Rattus norvegicus; experiment: Inhibition of [3H]adenine binding to adenine 1 receptor in rat brain cortical membrane at 100 uM by liquid scintillation counting; format: cell membranes
How it was run: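 Aqueous solutions were autoclaved or heated >90 °C for ≥10 min to destroy bacterial binding sites. […] Filtered on GF/B with ice-cold Tris washes, then scintillation counted. Percent inhibition ± SEM.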

1321-N1 [5] = experiment: Agonist activity at rat adenine 1 receptor expressed in human 1321N1 cells assessed as inhibition of isoproterenol-induced [3H]cAMP formation at 500 uM by scintillation counting; format: functional, cell-based
How it was run: (§1)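 1321N1 astrocytoma cells stably expressing rat Ade1R (retroviral pLXSN, G418 800 μg/mL), grown on 24-well plates. Cells washed and held 2 h at 37 °C in HBSS pH 7.3. Compound added together with 3 nM isoproterenol for 10 min at 37 °C, then stopped with hot EDTA/Triton lysis. cAMP measured by [3H]cAMP competition with calf adrenal binding protein and filtration, read against a 0–40 pmol standard curve. Result given as % of isoproterenol alone; n = 3.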

1321-N1 [6] = experiment: Inhibition of [3H]adenine uptake at rat adenine 1 receptor expressed in human 1321N1 cells at 100 uM after 1 min by liquid scintillation counting; format: cell-based
HEK293 [7] = experiment: Selectivity ratio of Ki for adenine 1 receptor in rat brain cortical membrane to Ki for adenine 1 receptor in HEK293 cells; format: cell-based
[8] = Agonist activity at rat adenine 1 receptor expressed in human 1321N1 cells assessed as inhibition of isoproterenol-induced [3H]cAMP formation at 250 uM by scintillation counting relative to adenine; format: functional; how it was run: as §1
1321-N1 [9] = experiment: Antagonist activity at rat adenine 1 receptor expressed in human 1321N1 cells assessed as change in adenine IC50 for inhibition of isoproterenol-induced [3H]cAMP formation at 10 uM by scintillation counting; format: functional, cell-based
How it was run: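 Retrovirally transduced 1321N1 astrocytoma cells stably expressing rat Ade1R, 24-well culture, washed and preincubated in Hepes-buffered HBSS pH 7.3, 2 h, 37 °C. […] Hot EDTA/Triton lysis. cAMP measured by competition with [3H]cAMP for calf adrenal binding protein, filtered, scintillation counting.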

Rattus norvegicus [10] = species on record: Rattus norvegicus; experiment: Inhibition of [3H]adenine binding to adenine 1 receptor in rat brain cortical membrane at 30 uM by liquid scintillation counting; format: cell membranes
[11] = Agonist activity at rat adenine 1 receptor expressed in human 1321N1 cells assessed as inhibition of isoproterenol-induced [3H]cAMP formation at 50 uM by scintillation counting relative to adenine; format: functional; how it was run: as §1
1321-N1 [12] = experiment: Inhibition of [3H]adenine uptake at rat adenine 1 receptor expressed in human 1321N1 cells at 1 mM after 1 min by liquid scintillation counting; format: cell-based
[13] = (§2) Agonist activity at rat adenine 1 receptor expressed in human 1321N1 cells assessed as inhibition of isoproterenol-induced [3H]cAMP formation by scintillation counting; format: functional, cell-based
1321-N1 [14] = experiment: as §2; format: functional, cell-based
[15] = Agonist activity at rat adenine 1 receptor expressed in human 1321N1 cells assessed as inhibition of isoproterenol-induced [3H]cAMP formation at 1 uM by scintillation counting; format: functional
1321-N1 [16] = experiment: Agonist activity at rat adenine 1 receptor expressed in human 1321N1 cells assessed as inhibition of isoproterenol-induced [3H]cAMP formation at 30 uM by scintillation counting; format: functional, cell-based; how it was run: as §1
1321-N1 [17] = experiment: Activity at rat adenine 1 receptor expressed in human 1321N1 cells assessed as complete inhibition of cAMP formation at 250 uM; format: cell-based; how it was run: as §1
Rattus norvegicus [18] = species on record: Rattus norvegicus; experiment: Inhibition of [3H]adenine binding to adenine 1 receptor in rat brain cortical membrane at 250 uM by liquid scintillation counting; format: cell membranes
1321-N1 [19] = experiment: Agonist activity at rat adenine 1 receptor expressed in human 1321N1 cells assessed as inhibition of isoproterenol-induced [3H]cAMP formation at 250 uM by scintillation counting; format: functional, cell-based; how it was run: as §1

Row | Structure (SMILES) | inhibition (Rattus norvegicus [4]) [%] | Ki [2] [µM] | Ratio Ki (HEK293 [3]) | other results
1 | Nc1ncnc2c1ncn2CCc1ccccc1 | – | 100 | 2 | inhibition (HEK293 [1]): 57%
2 | O=c1[nH]cnc2cc[nH]c12 | 0 | – | – | –
3 | Nc1nc(Cl)nc2c1ncn2[C@H]1C[C@H](O)[C@@H](CO)O1 | 9 | – | – | –
4 | Nc1nc2[nH]cnc(N)c-2n1 | – | 0.0341 | 0.005 | inhibition (1321-N1 [5]): Active; inhibition (1321-N1 [6]): Active; Ratio Ki (HEK293 [7]): 190
5 | Nc1ncnc2c1ncn2CCc1cccnc1 | – | > 100 | 1.3 | inhibition (HEK293 [1]): 41%
6 | Nc1ncnc2c1ncn2[C@H]1C[C@H](O)[C@@H](CO)O1 [DEOXYADENOSINE] | – | > 100 | > 9 | inhibition (HEK293 [1]): 29%
7 | CCOc1ncnc2c1ncn2C1CCCCC1 | -1 | – | – | –
8 | Nc1nc(Cl)nc2c1ncn2[C@@H]1O[C@H](CO)[C@@H](O)[C@H]1O | 1 | – | – | –
9 | Nc1ncnc2[nH]c(N3CCNCC3)nc12 | – | 27.4 | 8.4 | Efficacy [8]: 52%; Activity (1321-N1 [9]): inactive; inhibition (1321-N1 [6]): Active
10 | Nc1ncnc2[nH]c(C#Cc3ccccc3)nc12 | – | – | – | inhibition (Rattus norvegicus [10]): 19%
11 | ONc1ncnc2[nH]cnc12 | – | 9.53 | 19 | inhibition (1321-N1 [6]): Active; Efficacy [11]: 51%
12 | Nc1[nH]ccc2ncnc1-2 | – | 6.68 | 1 | –
13 | Nc1nc(C#Cc2ccccc2)nc2c1ncn2[C@@H]1O[C@H](CO)[C@@H](O)[C@H]1O | 0 | – | – | –
14 | Nc1ncnc2c1ncn2CCc1ccccn1 | – | 100 | > 22 | inhibition (HEK293 [1]): 58%
15 | Nc1ncnc2[nH]c(Sc3ccccc3)nc12 | – | – | – | inhibition (Rattus norvegicus [10]): 0%
16 | Nc1[nH]cnc2nc(NCc3ccccc3)nc1-2 | – | 32.9 | 4.9 | –
17 | CCCSc1nc2c(N)ncnc2[nH]1 | – | – | – | inhibition (Rattus norvegicus [10]): 0%
18 | Nc1ncnc2[nH]c(O)nc12 | – | 110 | 4.1 | –

Row | Structure (SMILES) | inhibition (Rattus norvegicus [4]) [%] | Ki [2] [µM] | Ratio Ki (HEK293 [3]) | other results
19 | Nc1ncnc2[nH]c(/C=C/c3ccccc3)nc12 | – | 12.2 | 0.67 | –
20 | Nc1[nH]cnc2ncnc1-2 [ADENINE] | – | 0.0471 | – | inhibition (1321-N1 [12]): Active; IC50 [13]: 8.29 nM; Activity (1321-N1 [14]): Dose-dependent effect; inhibition at 1 µM [15]: 35%
21 | CSc1nc2c(N)ncnc2[nH]1 | – | – | – | inhibition (Rattus norvegicus [10]): 10%
22 | CCn1cnc2c(NC3CCCC3)ncnc21 | 5 | – | – | –
23 | Nc1ncnc2[nH]c(N3CCCCC3)nc12 | – | 31.7 | 8.1 | inhibition (1321-N1 [16]): Active; inhibition (1321-N1 [17]): Active; inhibition (1321-N1 [6]): Active
24 | OCCNc1ncnc2[nH]cnc12 | – | 100 | 4 | inhibition (HEK293 [1]): 58%
25 | Nc1ncnc2c1ncn2CCN1CCNCC1 | – | > 100 | – | inhibition (HEK293 [1]): 0%; inhibition (Rattus norvegicus [18]): 28%
26 | Nc1ncnc2[nH]c(N3CCCC3)nc12 | – | > 100 | > 2.4 | inhibition (HEK293 [1]): 18%
27 | CN(C)c1nc2c(N)ncnc2[nH]1 | – | 34.1 | 14.8 | inhibition at 250 µM ([8]; Rattus norvegicus, 1321-N1): 137%; inhibition (1321-N1 [6]): Active
28 | CCNc1ncnc2[nH]cnc12 | – | 100 | 6 | inhibition (HEK293 [1]): 59%
29 | Nc1ccnc2[nH]cnc12 | – | 7.89 | 0.7 | –
30 | Nc1ncnc2c1ncn2CCC(=O)O | – | 18.5 | 0.9 | –
31 | NNc1ncnc2[nH]cnc12 | – | 17.5 | 13 | –
32 | Nc1ncnc2c1ncn2CC(N)C(=O)O (racemic) | – | 6.23 | 0.58 | –
33 | Nc1ncnc2c1ncn2CCN1CCOCC1 | – | 5.49 | 1.8 | inhibition (1321-N1 [19]): Active; inhibition (1321-N1 [6]): Active
34 | CC(=O)Nc1ncnc2[nH]cnc12 | – | 0.515 | 0.18 | Efficacy [8]: 77%; Activity (1321-N1 [9]): inactive; inhibition (1321-N1 [6]): Active; Ratio Ki (HEK293 [7]): 5.5
35 | CCSc1nc2c(N)ncnc2[nH]1 | – | – | – | inhibition (Rattus norvegicus [10]): 0%
36 | Nc1ncnc2c1ncn2CCc1ccncc1 | – | > 100 | – | inhibition (HEK293 [1]): 44%; inhibition (Rattus norvegicus [18]): 46%

Now from value to molecule, other results behind:

Row | inhibition (Rattus norvegicus [4]) [%] | Structure (SMILES) | Ki [2] [µM] | Ratio Ki (HEK293 [3]) | other results
37 | 21 | Nc1ncnc2[nH]ccc12 | – | – | –
38 | 7 | CCn1cnc2c(N)nc(OCCc3ccccc3)nc21 | – | – | –
39 | 23 | Nc1ncnc2[nH]c(-c3cccc(C(F)(F)F)c3)nc12 | – | – | –
40 | 3 | CCn1cnc2c(NCCc3ccccc3)ncnc21 | – | – | –
41 | 3 | CCn1cnc2c(N)nc(NCCc3ccccc3)nc21 | – | – | –
42 | 46 | CC(C)(C)OC(=O)NCCCNc1ncnc2[nH]cnc12 | – | – | –
43 | -6 | Nc1ncnc2c1ncn2C1CCCCC1 | – | – | –
44 | 16 | Nc1ncnc2[nH]c(-c3ccccc3)nc12 | – | – | –
45 | 4 | CCCCOc1nc(N)c2ncn(CC)c2n1 | – | – | –
46 | 12 | CCCCC(CC)n1cnc2c(N)ncnc21 (stereo not drawn) | – | – | –
47 | 21 | CC(C)(C)OC(=O)NCCNc1ncnc2[nH]cnc12 | – | – | –
48 | 4 | CCn1cnc2c(OCCc3ccccc3)ncnc21 | – | – | –
49 | 5 | CCCCC#Cc1nc(N)c2ncn([C@@H]3O[C@H](CO)[C@@H](O)[C@H]3O)c2n1 | – | – | –
50 | 49 | NCCCNc1ncnc2[nH]cnc12 | – | – | –
51 | 11 | Nc1ncnc2ncn(Cc3ccccc3)c12 | – | – | –
52 | 15 | Nc1ncnc2c1ncn2Cc1ccccc1 | – | – | –
53 | 1 | CCn1cnc2c(N)nc(Cl)nc21 | – | – | –
54 | 24 | Nc1nc(OCCc2ccccc2)nc2[nH]cnc12 | – | – | –
55 | 39 | Nc1ncnc2c1N=CC2 | – | – | –
56 | -5 | Nc1nc(OCCC2CCCCC2)nc2[nH]cnc12 | – | – | –
57 | 58 | NCCNc1ncnc2[nH]cnc12 | – | – | –
